Assays:
Format in all cases: functional
Candida parapsilosis [1] = assay: Antimicrobial activity against Candida parapsilosis in silicone disk biofilm at 3 mg/ml after 60 mins in drug assessed as 24 hr regrowth
Summary of the method: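 C. parapsilosis biofilm on plasma-coated silicone disks was exposed 1 h at 37°C to drug, then saline-washed and incubated overnight at 37°C in Trypticase soy broth. Disks were then sonicated 5 min in that broth and plated on sheep blood agar. 5–10 replicates; regrowth is given as mean CFU/ml ± SD, capped at 5,000.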

Candida parapsilosis [2] = assay: Antimicrobial activity against Candida parapsilosis in silicone disk biofilm at 3 mg/ml after 60 mins
Summary of the method: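 Silicone disks were preconditioned in human plasma for 24 h at 37°C with shaking. They were then colonized 24 h with C. parapsilosis at 5.5 × 10^5 cells/ml in MHB and washed 30 min in saline. Disks were exposed 1 h at 37°C to drug or MHB, sonicated 5 min in saline, vortexed and plated on blood agar. 5–10 replicates; mean CFU/ml ± SD, capped at 5,000.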

Candida parapsilosis [3] = assay: Antimicrobial activity against Candida parapsilosis embedded in MRD biofilm at 3 mg/ml after 15 mins in drug assessed as 24 hr regrowth
Summary of the method: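 MRD C. parapsilosis-colonized segments were soaked 15 min at 37°C in drug in broth. A second set was reincubated 24 h at 37°C in Mueller-Hinton broth, scrape-sonicated and plated on sheep blood agar overnight. Regrowth is given as mean CFU/ml ± SD, capped at 500.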

Staphylococcus aureus [4] = assay: Antimicrobial activity against methicillin-resistant Staphylococcus aureus in silicone disk biofilm at 3 mg/ml after 60 mins in drug assessed as 24 hr regrowth
Summary of the method: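 MRSA biofilm on plasma-coated silicone disks (inoculum 5.5 × 10^5 cells/ml in MHB, 24 h, 37°C, shaking), saline-washed, then exposed to drug for 1 h at 37°C. Disks washed in saline, incubated overnight at 37°C in Trypticase soy broth, sonicated 5 min in that broth and plated on blood agar. 5–10 replicates. Mean CFU/ml, capped at 5,000.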

Staphylococcus aureus [5] = assay: Antimicrobial activity against methicillin-resistant Staphylococcus aureus embedded in MRD biofilm model at 3 mg/ml after 15 mins
Summary of the method: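 MRSA clinical isolates from catheter-related bacteremia. Infusate of 2 × 10^5 CFU/ml in 5% dextrose water pumped through a modified Robbins device at 60 ml/h for 8 h at 37°C, then 10 h further incubation and a 2 h saline flush. Catheter segments soaked in drug in Mueller-Hinton broth for 15 min at 37°C, scrape-sonicated in TSB, plated on blood agar overnight. Mean CFU/ml, capped at 500.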

Staphylococcus aureus [6] = assay: Antimicrobial activity against methicillin-resistant Staphylococcus aureus embedded in MRD biofilm model at 3 mg/ml after 15 mins in drug assessed as 24 hr regrowth
Summary of the method: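 MRSA biofilm grown on catheter segments in a modified Robbins device: 5% dextrose infusate at 2 × 10^5 CFU/ml, 60 ml/h for 8 h at 37°C, then 10 h incubation and a saline flush. Segments exposed to drug in broth for 15 min at 37°C, then reincubated 24 h at 37°C in Mueller-Hinton broth, scrape-sonicated and plated on blood agar. Mean CFU/ml, capped at 500.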

Staphylococcus aureus [7] = assay: Antimicrobial activity against methicillin-resistant Staphylococcus aureus in silicone disk biofilm at 3 mg/ml after 60 mins
Summary of the method: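 Silicone disks preconditioned in human plasma for 24 h at 37°C with shaking, then shaken 24 h at 37°C with MRSA at 5.5 × 10^5 cells/ml in MHB. Disks washed 30 min in 0.9% saline, exposed to drug for 1 h at 37°C, sonicated 5 min in saline, vortexed and plated on blood agar overnight. 5–10 replicates. Mean CFU/ml, capped at 5,000.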

Candida parapsilosis [8] = assay: Antimicrobial activity against Candida parapsilosis embedded in MRD biofilm at 3 mg/ml after 15 mins
Summary of the method: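 MRD catheter segments colonized by infusing C. parapsilosis-infected 5% dextrose (2 × 10^2 CFU/ml) at 60 ml/h for 8 h at 37°C, then incubated 10 h more and flushed with saline 2 h. Segments soaked 15 min at 37°C in drug in Mueller-Hinton broth (MHB alone as control). Then scrape-sonicated 5 min in Trypticase soy broth and plated on blood agar overnight. Mean CFU/ml ± SD reported, capped at 500.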

CN(C)c1ccc(O)c2c1C[C@H]1C[C@H]3[C@H](N(C)C)C(O)=C(C(N)=O)C(=O)[C@@]3(O)C(O)=C1C2=O [MINOCYCLINE]
CFU/ml (Candida parapsilosis [1]): 5000
CFU/ml (Candida parapsilosis [2]): 5000
CFU/ml (Candida parapsilosis [3]): 500
CFU/ml (Staphylococcus aureus [4]): 5000
CFU/ml (Staphylococcus aureus [5]): 324
CFU/ml (Staphylococcus aureus [6]): 308
CFU/ml (Staphylococcus aureus [7]): 5000
CFU/ml (Candida parapsilosis [8]): 138
